Test results reported in ChEMBL document CHEMBL4041514, “From pyrrolidinyl-benzodioxane to pyrrolidinyl-pyridodioxanes, or from unselective antagonism to selective partial agonism at α4β2 nicotinic acetylcholine receptor” (Eur J Med Chem, 2017).
Activity calls are given as the source filed them. The rule behind the calls is not given here.

Legend:
[1] = Displacement of [3H]epibatidine from rat cerebral cortex membrane alpha4beta2* nAChR pretreated for 5 mins followed by [3H]epibatidine addition after overnight incubation by beta counter
In short: (§1)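 Competition binding using [3H]epibatidine for rat cortex α4β2* and human α3β4 from transfected cells, and [125I]α-bungarotoxin for rat hippocampus α7*. Kd from three saturation experiments and Ki from three competition experiments. Fitted by nonlinear least squares (LIGAND) with an F test.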

[2] = Displacement of [125I]alpha-bungarotoxin from rat hippocampus membrane alpha7* nAChR pretreated for 5 mins followed by [125I]alpha-bungarotoxin addition after overnight incubation by gamma counter; in short: as §1
[3] = target: T1, Neuronal acetylcholine receptor; alpha3/beta4 (Homo sapiens, UniProt P30926+P32297); assay: Antagonist activity at human alpha3beta4 nAChR expressed in GH4CL cells by whole-cell patch clamp method; assay type: cell-based
[4] = target: T2, Neuronal acetylcholine receptor; alpha4/beta2 (Homo sapiens, UniProt P17787+P43681); assay: Partial agonist activity at human alpha4beta2 nAChR expressed in GH4CL cells by whole-cell patch clamp method; assay type: cell-based
In short: (§2)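 Human receptor transiently transfected into GH4C1 pituitary cells. Agonist concentrations applied in sequence. Peak currents normalized to the 1 mM ACh response on the same cell. Fitted to a Hill equation, I = Imax([C]^nH/(EC50^nH+[C]^nH)), to give EC50, Imax and Hill coefficient.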

[5] = target: T2, Neuronal acetylcholine receptor; alpha4/beta2; assay: Antagonist activity at human alpha4beta2 nAChR expressed in GH4CL cells by whole-cell patch clamp method; assay type: cell-based
[6] = species: Rattus norvegicus; assay: Selectivity ratio of Ki for displacement of [125I]alpha-bungarotoxin from rat hippocampus membrane alpha7* nAChR to Ki for displacement of [3H]epibatidine from rat cerebral cortex membrane alpha4beta2* nAChR
In short: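 Ki for rat hippocampal α7* ([125I]α-bungarotoxin competition) divided by Ki for rat cortical α4β2* ([3H]epibatidine competition). Each Ki comes from three competition experiments analysed by nonlinear least squares.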

[7] = Selectivity ratio of Ki for displacement of [3H]epibatidine from human alpha3beta4 nAChR expressed in HEK293 cells to Ki for displacement of [3H]epibatidine from rat cerebral cortex membrane alpha4beta2* nAChR; assay type: cell-based
In short: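 [3H]-epibatidine competition binding on native rat cerebral cortex membranes (α4β2*) and on membranes of HEK cells transiently transfected with human α3β4. Kd and Ki came from three saturation and three competition experiments each, fitted by nonlinear least squares (LIGAND) with F test. The ratio is α3β4 Ki divided by α4β2 Ki.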

[8] = target: T1, Neuronal acetylcholine receptor; alpha3/beta4; assay: Partial agonist activity at human alpha3beta4 nAChR expressed in GH4CL cells by whole-cell patch clamp method; assay type: cell-based; in short: as §2
[9] = target: T1, Neuronal acetylcholine receptor; alpha3/beta4; assay: Displacement of [3H]epibatidine from human alpha3beta4 nAChR expressed in HEK293 cells pretreated for 5 mins followed by [3H]epibatidine addition after overnight incubation by beta counter; assay type: cell-based; in short: as §1
[10] = target: T2, Neuronal acetylcholine receptor; alpha4/beta2; assay: Partial agonist activity at human alpha4beta2 nAChR expressed in GH4CL cells by whole-cell patch clamp method relative to acetylcholine; assay type: cell-based; in short: as §2
[11] = target: Neuronal acetylcholine receptor; alpha4/beta2 (Rattus norvegicus, UniProt P09483+P12390); assay: Displacement of [3H](-)cytisine from rat whole brain alpha4beta2 nAChR
Sequence of Neuronal acetylcholine receptor; alpha4/beta2 (Rattus norvegicus, UniProt P09483+P12390) (P09483 whole entry): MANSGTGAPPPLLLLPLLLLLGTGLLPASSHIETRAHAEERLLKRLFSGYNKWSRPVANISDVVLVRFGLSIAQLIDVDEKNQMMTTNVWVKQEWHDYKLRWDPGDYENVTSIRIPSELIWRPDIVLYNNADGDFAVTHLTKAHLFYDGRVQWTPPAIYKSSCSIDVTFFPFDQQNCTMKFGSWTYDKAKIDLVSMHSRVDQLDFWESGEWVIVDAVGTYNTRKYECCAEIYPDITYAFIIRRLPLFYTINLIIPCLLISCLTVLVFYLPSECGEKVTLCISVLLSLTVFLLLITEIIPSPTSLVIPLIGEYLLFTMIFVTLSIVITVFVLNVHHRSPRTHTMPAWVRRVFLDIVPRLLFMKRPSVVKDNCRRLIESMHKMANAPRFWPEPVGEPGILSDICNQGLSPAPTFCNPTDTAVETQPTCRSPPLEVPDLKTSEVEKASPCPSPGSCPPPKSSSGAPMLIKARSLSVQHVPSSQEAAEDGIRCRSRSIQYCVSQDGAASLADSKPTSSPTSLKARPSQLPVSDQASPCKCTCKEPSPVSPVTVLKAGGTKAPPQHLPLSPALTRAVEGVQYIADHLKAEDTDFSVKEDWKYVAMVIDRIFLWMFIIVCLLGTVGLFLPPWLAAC
Sequence of Neuronal acetylcholine receptor; alpha4/beta2 (Rattus norvegicus, UniProt P09483+P12390) (P12390 whole entry): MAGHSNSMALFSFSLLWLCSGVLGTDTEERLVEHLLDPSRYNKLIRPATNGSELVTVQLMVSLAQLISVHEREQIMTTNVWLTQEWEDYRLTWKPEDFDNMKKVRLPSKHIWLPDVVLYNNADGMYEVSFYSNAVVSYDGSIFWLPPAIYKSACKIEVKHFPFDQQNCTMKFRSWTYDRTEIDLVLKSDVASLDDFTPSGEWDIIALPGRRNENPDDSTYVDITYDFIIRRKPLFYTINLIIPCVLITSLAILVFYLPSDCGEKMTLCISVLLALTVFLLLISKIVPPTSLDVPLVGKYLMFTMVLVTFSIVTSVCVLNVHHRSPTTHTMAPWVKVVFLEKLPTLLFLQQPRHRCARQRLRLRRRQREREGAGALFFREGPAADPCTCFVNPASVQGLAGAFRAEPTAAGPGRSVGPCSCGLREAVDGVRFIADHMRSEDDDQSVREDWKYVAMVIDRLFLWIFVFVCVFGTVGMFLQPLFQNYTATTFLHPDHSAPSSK

T1 sequence (P30926 whole entry): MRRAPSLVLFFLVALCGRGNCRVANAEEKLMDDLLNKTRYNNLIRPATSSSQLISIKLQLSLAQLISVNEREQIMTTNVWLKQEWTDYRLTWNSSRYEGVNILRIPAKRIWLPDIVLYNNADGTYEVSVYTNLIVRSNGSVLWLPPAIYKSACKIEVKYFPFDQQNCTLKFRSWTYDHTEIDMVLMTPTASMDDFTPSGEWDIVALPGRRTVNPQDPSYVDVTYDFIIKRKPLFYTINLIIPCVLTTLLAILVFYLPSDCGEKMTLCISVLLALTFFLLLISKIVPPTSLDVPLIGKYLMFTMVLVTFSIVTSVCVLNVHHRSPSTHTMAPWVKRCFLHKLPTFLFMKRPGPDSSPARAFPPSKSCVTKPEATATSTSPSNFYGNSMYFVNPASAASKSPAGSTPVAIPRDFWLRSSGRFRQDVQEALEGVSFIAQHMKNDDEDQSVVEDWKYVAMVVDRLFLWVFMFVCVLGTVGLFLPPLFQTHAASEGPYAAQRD
T1 sequence (P32297 whole entry): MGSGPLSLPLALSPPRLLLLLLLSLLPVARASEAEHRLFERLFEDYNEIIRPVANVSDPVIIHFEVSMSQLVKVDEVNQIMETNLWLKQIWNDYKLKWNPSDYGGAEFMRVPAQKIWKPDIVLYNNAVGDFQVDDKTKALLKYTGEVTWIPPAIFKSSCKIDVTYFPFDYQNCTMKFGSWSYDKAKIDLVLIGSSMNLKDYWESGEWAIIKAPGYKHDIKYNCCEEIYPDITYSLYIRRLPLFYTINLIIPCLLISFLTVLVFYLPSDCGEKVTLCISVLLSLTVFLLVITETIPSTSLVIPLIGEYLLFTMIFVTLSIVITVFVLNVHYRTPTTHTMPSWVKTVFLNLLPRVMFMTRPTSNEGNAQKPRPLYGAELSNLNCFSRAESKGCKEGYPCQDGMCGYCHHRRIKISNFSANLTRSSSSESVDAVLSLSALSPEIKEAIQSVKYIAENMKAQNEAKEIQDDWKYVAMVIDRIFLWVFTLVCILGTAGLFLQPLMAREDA
T2 sequence (P17787 whole entry): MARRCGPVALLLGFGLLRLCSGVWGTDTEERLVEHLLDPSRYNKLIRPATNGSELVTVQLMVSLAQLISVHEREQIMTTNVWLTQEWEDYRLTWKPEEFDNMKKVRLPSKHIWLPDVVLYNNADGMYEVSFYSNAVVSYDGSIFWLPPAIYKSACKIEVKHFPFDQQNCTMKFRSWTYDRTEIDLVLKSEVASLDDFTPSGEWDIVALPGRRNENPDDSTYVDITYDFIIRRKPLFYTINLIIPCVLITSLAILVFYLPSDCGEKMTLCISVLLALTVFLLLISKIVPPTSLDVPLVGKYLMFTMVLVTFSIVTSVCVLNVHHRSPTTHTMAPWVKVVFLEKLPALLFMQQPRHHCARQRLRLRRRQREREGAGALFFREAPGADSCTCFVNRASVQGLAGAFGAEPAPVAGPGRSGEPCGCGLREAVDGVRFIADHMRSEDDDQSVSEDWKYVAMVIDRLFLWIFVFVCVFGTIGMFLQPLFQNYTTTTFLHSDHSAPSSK
T2 sequence (P43681 whole entry): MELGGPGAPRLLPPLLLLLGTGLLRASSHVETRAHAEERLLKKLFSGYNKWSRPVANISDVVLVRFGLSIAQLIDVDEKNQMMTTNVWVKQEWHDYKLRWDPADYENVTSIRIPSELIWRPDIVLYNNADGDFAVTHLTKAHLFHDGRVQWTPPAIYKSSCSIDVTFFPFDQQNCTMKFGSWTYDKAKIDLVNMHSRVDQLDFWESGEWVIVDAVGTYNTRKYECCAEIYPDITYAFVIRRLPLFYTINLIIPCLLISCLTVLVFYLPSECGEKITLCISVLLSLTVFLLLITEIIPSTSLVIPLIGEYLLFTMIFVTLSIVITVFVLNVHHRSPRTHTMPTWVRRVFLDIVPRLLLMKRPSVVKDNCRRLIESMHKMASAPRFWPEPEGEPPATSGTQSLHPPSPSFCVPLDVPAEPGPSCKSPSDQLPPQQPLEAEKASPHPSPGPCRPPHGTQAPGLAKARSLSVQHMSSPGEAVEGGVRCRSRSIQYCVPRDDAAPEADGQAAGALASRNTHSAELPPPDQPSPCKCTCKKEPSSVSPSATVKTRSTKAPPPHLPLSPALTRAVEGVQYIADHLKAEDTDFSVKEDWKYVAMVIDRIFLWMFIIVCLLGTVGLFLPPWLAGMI

Structure (SMILES) | Ki [1] | Ki [2] | Ratio Ki [6] | Ratio Ki [7] | Ki [9] | further results
CN1CCC[C@H]1[C@H]1COc2cccnc2O1 | 30 µM | 12 µM |  |  |  | 
CN1CCC[C@H]1[C@@H]1COc2ccccc2O1 | 0.26 µM | 21 µM | 81 | 5 | 1.2 µM | IC50 [3]: 2.78 to 2.8 µM; Activity [4]: inactive; IC50 [5]: 5.36 to 5.4 µM; Activity [8]: inactive
CN1CCC[C@H]1[C@@H]1COc2ccncc2O1 | 1.64 µM |  |  |  | 5.8 µM | 
CN1CCC[C@H]1[C@H]1COc2ccncc2O1 | 3.6 µM |  |  |  | 8.9 µM | 
C[C@@H](Oc1cccc(O)c1)[C@@H]1CCCN1C | 0.011 µM | 0.057 µM | 5 | 23 |  | 
CN1CCC[C@H]1[C@@H]1COc2ncccc2O1 | 0.41 µM | 89 µM | 215 | 39 | 16.2 µM | %max [10]: 24.2%; EC50 [4]: 10.1 µM
CN1CCC[C@H]1[C@H]1COc2ncccc2O1 | 30.4 µM | > 10 µM |  |  | 22 µM | 
CN1CCC[C@H]1[C@@H]1COc2cccnc2O1 | 43 µM | 24 µM |  |  |  | 
CN1CCC[C@H]1[C@H]1COc2ccccc2O1 | 0.47 µM | 14.6 µM |  |  | 8.2 µM | 
CN1CCC[C@H]1[C@H]1COc2ccc(O)cc2O1 | 0.012 µM | 0.43 µM | 36 | 26 | 0.31 µM | 
CN1CCC[C@H]1c1cc2ccccc2o1 |  |  |  |  |  | Ki [11]: 0.16 µM
COc1ccc(O)cc1OC[C@@H]1CCCN1C | 0.019 µM | 1.15 µM | 60 | 14 |  | 
